# Source: ChEMBL document CHEMBL4002589, “Tri- and Tetrasubstituted Pyridinylimidazoles as Covalent Inhibitors of c-Jun N-Terminal Kinase 3” (J Med Chem, 2017)
# Activity calls are given as the source filed them. The rule behind the calls is not given here.
# Tested on: Mitogen-activated protein kinase 10 (Homo sapiens), P53779 [C154A]
# Test: Covalent binding affinity to JNK3 C154A mutant (unknown origin) at 5 molar excess after 1 hr by LC-muESI-QTOF mass spectrometry
# Details: not given
# How it was run: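 Intact-protein mass spectrometry with a JNK3 mutant carrying Cys-154→Ala. Inhibitor is incubated with the protein. Unbound and reversibly bound ligand are removed by chromatography and by a high declustering potential before ionization. The protein is then analysed by LC-µESI-QTOF to look for a mass shift from a covalent adduct.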
# Sequence of Mitogen-activated protein kinase 10 (Homo sapiens), P53779 [C154A] (P53779 whole entry C154A): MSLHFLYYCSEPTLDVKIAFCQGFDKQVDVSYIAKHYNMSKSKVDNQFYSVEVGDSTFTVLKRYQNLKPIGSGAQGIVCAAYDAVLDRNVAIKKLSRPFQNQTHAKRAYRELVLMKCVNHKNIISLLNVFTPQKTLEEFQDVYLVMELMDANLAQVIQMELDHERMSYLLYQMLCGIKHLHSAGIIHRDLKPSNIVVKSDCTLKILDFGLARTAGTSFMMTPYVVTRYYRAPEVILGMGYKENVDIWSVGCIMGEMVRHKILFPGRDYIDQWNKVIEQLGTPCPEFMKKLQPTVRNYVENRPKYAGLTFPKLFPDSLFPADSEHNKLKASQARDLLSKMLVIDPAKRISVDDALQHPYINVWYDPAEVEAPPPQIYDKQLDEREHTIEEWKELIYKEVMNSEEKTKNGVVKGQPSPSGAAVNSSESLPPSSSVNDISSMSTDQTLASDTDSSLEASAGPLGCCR
row,Compound,Activity
1,C=CC(=O)Nc1ccc(C(=O)Nc2ccc(Nc3cc(-c4c(-c5ccc(F)cc5)nc(SC)n4C)ccn3)cc2)cc1,inactive
2,C=CC(=O)Nc1cccc(C(=O)Nc2ccc(Nc3cc(-c4c(-c5ccc(F)cc5)nc(SC)n4C)ccn3)cc2)c1,inactive

# Biological target: MAP kinase-activated protein kinase 2 (Homo sapiens) (UniProt P49137)
# Sequence (P49137 whole entry, looked up): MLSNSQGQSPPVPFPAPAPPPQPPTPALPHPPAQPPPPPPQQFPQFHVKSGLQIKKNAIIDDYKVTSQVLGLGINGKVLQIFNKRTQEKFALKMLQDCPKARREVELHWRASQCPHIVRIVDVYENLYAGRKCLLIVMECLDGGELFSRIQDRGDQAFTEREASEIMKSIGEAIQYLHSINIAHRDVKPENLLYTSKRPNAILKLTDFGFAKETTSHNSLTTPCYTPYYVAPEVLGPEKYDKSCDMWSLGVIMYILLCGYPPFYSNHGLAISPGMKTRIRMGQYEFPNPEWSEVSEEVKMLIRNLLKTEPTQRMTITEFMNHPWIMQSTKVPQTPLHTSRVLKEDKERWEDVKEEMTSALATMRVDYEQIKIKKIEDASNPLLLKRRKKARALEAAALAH
# Test: Inhibition of human MAPKAPK2 expressed in Sf9 cells assessed as residual activity at 0.5 uM relative to control
# Details: not given
# How it was run: (§1)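 Each inhibitor is tested at a single concentration, 1 µM or 0.5 µM depending on the compound. Results are reported as residual kinase activity.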
row,Compound,Activity
1,C=CC(=O)Nc1cccc(C(=O)Nc2ccc(Nc3cc(-c4c(-c5ccc(F)cc5)nc(SC)n4C)ccn3)cc2)c1,30 to 50%

# Biological target: Mitogen-activated protein kinase 10 (Homo sapiens, UniProt P53779)
# Sequence (P53779 whole entry, the tested form may be a part): as the sequence (P53779 whole entry C154A) above, with A154C counted along it
# Test: Inhibition of recombinant 6x-His-tagged JNK3 (39 to 402 residues) (unknown origin) expressed in Escherichia coli BL21(DE3) assessed as reduction in ATF2 phosphorylation measured after 50 mins by ELISA
# Details: not given
row,Compound,IC50
1,C=CC(=O)Nc1ccc(C(=O)Nc2ccc(Nc3cc(-c4[nH]c(SC)nc4-c4ccc(F)cc4)ccn3)cc2)cc1,0.003 µM
2,C=CC(=O)Nc1ccc(C(=O)Nc2ccc(Nc3cc(-c4c(-c5ccc(F)cc5)nc(SC)n4C)ccn3)cc2)cc1,0.01 µM
3,CCC(=O)Nc1cccc(C(=O)Nc2cccc(Nc3cc(-c4c(-c5ccc(F)cc5)nc(SC)n4C)ccn3)c2)c1,0.175 µM
4,C=CC(=O)Nc1ccc(C(=O)Nc2ccc(Nc3cc(-c4c(-c5ccc(F)cc5)nc(SC)n4C)ccn3)c(C)c2)cc1,0.008 µM
5,CSc1nc(-c2ccc(F)cc2)c(-c2ccnc(Nc3ccc(N)cc3)c2)[nH]1,0.024 µM
6,C=CC(=O)Nc1cccc(C(=O)Nc2cccc(Nc3cc(-c4c(-c5ccc(F)cc5)nc(SC)n4C)ccn3)c2)c1C,0.003 µM
7,CCC(=O)Nc1cccc(C(=O)Nc2ccc(Nc3cc(-c4c(-c5ccc(F)cc5)nc(SC)n4C)ccn3)cc2)c1,0.023 µM
8,CSc1nc(-c2ccc(F)cc2)c(-c2ccnc(Nc3ccc(NC(=O)c4cccc(N)c4)cc3)c2)n1C,0.03 µM
9,CCC(=O)Nc1ccc(C(=O)Nc2ccc(Nc3cc(-c4c(-c5ccc(F)cc5)nc(SC)n4C)ccn3)c(C)c2)cc1,0.025 µM
10,C=CC(=O)Nc1cccc(C(=O)Nc2ccc(Nc3cc(-c4c(-c5ccc(F)cc5)nc(SC)n4C)ccn3)cc2)c1,0.0003 µM
11,CCC(=O)Nc1ccc(C(=O)Nc2ccc(Nc3cc(-c4c(-c5ccc(F)cc5)nc(SC)n4C)ccn3)cc2)cc1,0.027 µM
12,C=CC(=O)Nc1ccc(C(=O)Nc2ccc(Nc3cc(-c4[nH]c(SC)nc4C)ccn3)cc2)cc1,0.2 µM
13,C=CC(=O)Nc1ccc(C(=O)Nc2cccc(Nc3cc(-c4c(-c5ccc(F)cc5)nc(SC)n4C)ccn3)c2)cc1,0.004 µM
14,C=CC(=O)Nc1cccc(C(=O)Nc2ccc(Nc3cc(-c4c(-c5ccc(F)cc5)nc(SC)n4C)ccn3)c(C)c2)c1,0.002 µM
15,C=CC(=O)Nc1cccc(C(=O)Nc2ccc(Nc3cc(-c4c(-c5ccc(F)cc5)nc(SC)n4C)ccn3)cc2)c1C,0.002 µM
16,CCC(=O)Nc1cccc(C(=O)Nc2ccc(Nc3cc(-c4c(-c5ccc(F)cc5)nc(SC)n4C)ccn3)cc2)c1C,0.017 µM
17,CCC(=O)Nc1cccc(C(=O)Nc2ccc(Nc3cc(-c4[nH]c(SC)nc4-c4ccc(F)cc4)ccn3)cc2)c1,0.002 µM
18,C=CC(=O)Nc1cccc(C(=O)Nc2ccc(Nc3cc(-c4[nH]c(SC)nc4-c4ccc(F)cc4)ccn3)cc2)c1,0.0006 µM
19,C=CC(=O)Nc1cccc(C(=O)Nc2cccc(Nc3cc(-c4c(-c5ccc(F)cc5)nc(SC)n4C)ccn3)c2)c1,0.003 µM
20,CCC(=O)Nc1cccc(C(=O)Nc2ccc(Nc3cc(-c4[nH]c(SC)nc4C)ccn3)cc2)c1,0.253 µM

# Biological target: Angiopoietin-1 receptor (Homo sapiens) (UniProt Q02763)
# Sequence (Q02763 whole entry): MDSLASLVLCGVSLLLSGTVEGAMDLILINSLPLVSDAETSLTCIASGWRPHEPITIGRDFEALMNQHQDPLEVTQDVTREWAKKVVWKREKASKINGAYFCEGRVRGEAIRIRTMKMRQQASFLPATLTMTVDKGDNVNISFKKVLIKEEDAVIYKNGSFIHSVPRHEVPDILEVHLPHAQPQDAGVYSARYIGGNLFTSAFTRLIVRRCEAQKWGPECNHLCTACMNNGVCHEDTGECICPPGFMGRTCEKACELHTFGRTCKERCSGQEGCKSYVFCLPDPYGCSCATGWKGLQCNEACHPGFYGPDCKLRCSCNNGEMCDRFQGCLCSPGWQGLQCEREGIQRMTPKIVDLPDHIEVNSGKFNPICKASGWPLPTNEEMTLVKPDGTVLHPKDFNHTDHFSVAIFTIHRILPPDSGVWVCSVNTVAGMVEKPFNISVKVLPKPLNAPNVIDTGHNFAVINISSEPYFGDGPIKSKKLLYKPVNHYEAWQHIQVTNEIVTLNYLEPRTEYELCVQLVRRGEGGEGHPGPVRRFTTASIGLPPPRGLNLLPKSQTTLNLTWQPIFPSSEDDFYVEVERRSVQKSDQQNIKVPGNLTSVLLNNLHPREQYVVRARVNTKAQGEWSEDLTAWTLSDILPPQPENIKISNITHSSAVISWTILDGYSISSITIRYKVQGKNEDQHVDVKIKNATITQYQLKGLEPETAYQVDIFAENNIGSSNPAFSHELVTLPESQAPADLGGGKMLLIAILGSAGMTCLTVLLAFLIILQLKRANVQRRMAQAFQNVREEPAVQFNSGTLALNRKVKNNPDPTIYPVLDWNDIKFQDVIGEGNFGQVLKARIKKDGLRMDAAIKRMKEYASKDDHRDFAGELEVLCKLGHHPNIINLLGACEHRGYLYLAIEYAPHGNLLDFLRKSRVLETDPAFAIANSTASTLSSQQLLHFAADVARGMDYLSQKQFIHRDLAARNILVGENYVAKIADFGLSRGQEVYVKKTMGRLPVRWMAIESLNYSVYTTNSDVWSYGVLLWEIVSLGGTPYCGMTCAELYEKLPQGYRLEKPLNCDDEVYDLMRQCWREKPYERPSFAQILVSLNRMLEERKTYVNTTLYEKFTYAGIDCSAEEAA
# Test: Inhibition of human wild type C-terminal GST-His-tagged TIE2 expressed in Sf9 cells assessed as residual activity at 0.5 uM relative to control
# Details: not given
# How it was run: as §1
row,Compound,Activity
1,C=CC(=O)Nc1cccc(C(=O)Nc2ccc(Nc3cc(-c4c(-c5ccc(F)cc5)nc(SC)n4C)ccn3)cc2)c1,30 to 50%

# Biological target: Mitogen-activated protein kinase 14 (Homo sapiens, UniProt Q16539)
# Sequence (Q16539 whole entry): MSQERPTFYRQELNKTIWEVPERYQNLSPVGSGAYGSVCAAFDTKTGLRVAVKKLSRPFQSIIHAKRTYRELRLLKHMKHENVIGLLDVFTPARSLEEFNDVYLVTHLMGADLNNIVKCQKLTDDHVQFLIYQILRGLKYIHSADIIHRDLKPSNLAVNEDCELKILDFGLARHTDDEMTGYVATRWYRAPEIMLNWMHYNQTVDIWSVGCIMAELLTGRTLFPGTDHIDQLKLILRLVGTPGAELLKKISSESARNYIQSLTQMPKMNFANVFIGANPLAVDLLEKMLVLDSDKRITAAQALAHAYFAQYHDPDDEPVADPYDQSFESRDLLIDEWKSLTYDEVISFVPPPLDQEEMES
# Test: Inhibition of GST-His tagged human p38alpha expressed in Escherichia coli assessed as reduction in ATF2 phosphorylation measured after 60 mins by ELISA
# Details: not given
# How it was run: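 ELISA kinase assays run in parallel for JNK3 and p38α, with 60 min incubation. IC50 values are the mean of three experiments.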
row,Compound,IC50
1,C=CC(=O)Nc1ccc(C(=O)Nc2ccc(Nc3cc(-c4[nH]c(SC)nc4-c4ccc(F)cc4)ccn3)cc2)cc1,0.003 µM
2,C=CC(=O)Nc1ccc(C(=O)Nc2ccc(Nc3cc(-c4c(-c5ccc(F)cc5)nc(SC)n4C)ccn3)cc2)cc1,0.047 µM
3,CCC(=O)Nc1cccc(C(=O)Nc2cccc(Nc3cc(-c4c(-c5ccc(F)cc5)nc(SC)n4C)ccn3)c2)c1,0.241 µM
4,C=CC(=O)Nc1ccc(C(=O)Nc2ccc(Nc3cc(-c4c(-c5ccc(F)cc5)nc(SC)n4C)ccn3)c(C)c2)cc1,0.035 µM
5,CSc1nc(-c2ccc(F)cc2)c(-c2ccnc(Nc3ccc(N)cc3)c2)[nH]1,0.017 µM
6,C=CC(=O)Nc1cccc(C(=O)Nc2cccc(Nc3cc(-c4c(-c5ccc(F)cc5)nc(SC)n4C)ccn3)c2)c1C,0.1 µM
7,CCC(=O)Nc1cccc(C(=O)Nc2ccc(Nc3cc(-c4c(-c5ccc(F)cc5)nc(SC)n4C)ccn3)cc2)c1,0.126 µM
8,CSc1nc(-c2ccc(F)cc2)c(-c2ccnc(Nc3ccc(NC(=O)c4cccc(N)c4)cc3)c2)n1C,0.149 µM
9,CCC(=O)Nc1ccc(C(=O)Nc2ccc(Nc3cc(-c4c(-c5ccc(F)cc5)nc(SC)n4C)ccn3)c(C)c2)cc1,0.022 µM
10,C=CC(=O)Nc1cccc(C(=O)Nc2ccc(Nc3cc(-c4c(-c5ccc(F)cc5)nc(SC)n4C)ccn3)cc2)c1,0.036 µM
11,CCC(=O)Nc1ccc(C(=O)Nc2ccc(Nc3cc(-c4c(-c5ccc(F)cc5)nc(SC)n4C)ccn3)cc2)cc1,0.017 µM
12,C=CC(=O)Nc1ccc(C(=O)Nc2ccc(Nc3cc(-c4[nH]c(SC)nc4C)ccn3)cc2)cc1,5.92 µM
13,C=CC(=O)Nc1ccc(C(=O)Nc2cccc(Nc3cc(-c4c(-c5ccc(F)cc5)nc(SC)n4C)ccn3)c2)cc1,0.026 µM
14,C=CC(=O)Nc1cccc(C(=O)Nc2ccc(Nc3cc(-c4c(-c5ccc(F)cc5)nc(SC)n4C)ccn3)c(C)c2)c1,0.003 µM
15,C=CC(=O)Nc1cccc(C(=O)Nc2ccc(Nc3cc(-c4c(-c5ccc(F)cc5)nc(SC)n4C)ccn3)cc2)c1C,0.002 µM
16,CCC(=O)Nc1cccc(C(=O)Nc2ccc(Nc3cc(-c4c(-c5ccc(F)cc5)nc(SC)n4C)ccn3)cc2)c1C,0.038 µM
17,CCC(=O)Nc1cccc(C(=O)Nc2ccc(Nc3cc(-c4[nH]c(SC)nc4-c4ccc(F)cc4)ccn3)cc2)c1,0.004 µM
18,C=CC(=O)Nc1cccc(C(=O)Nc2ccc(Nc3cc(-c4[nH]c(SC)nc4-c4ccc(F)cc4)ccn3)cc2)c1,0.0008 µM
19,C=CC(=O)Nc1cccc(C(=O)Nc2cccc(Nc3cc(-c4c(-c5ccc(F)cc5)nc(SC)n4C)ccn3)c2)c1,0.217 µM
20,CCC(=O)Nc1cccc(C(=O)Nc2ccc(Nc3cc(-c4[nH]c(SC)nc4C)ccn3)cc2)c1,> 10 µM

# Tested on: not listed separately
# Test: Drug metabolism in human liver microsomes at 100 uM preincubated with NADPH regenerating system for 5 mins followed by addition of liver microsomes measured after 180 mins by LC-MS analysis
# Assay type: ADME, microsome
# Details: read-out: Drug metabolism
row,Compound,"metabolised at 3 h, 100 µM"
1,C=CC(=O)Nc1cccc(C(=O)Nc2ccc(Nc3cc(-c4c(-c5ccc(F)cc5)nc(SC)n4C)ccn3)cc2)c1,13%

# Biological target: Casein kinase I isoform delta (Homo sapiens) (UniProt P48730)
# Sequence (P48730 whole entry, looked up, canonical isoform): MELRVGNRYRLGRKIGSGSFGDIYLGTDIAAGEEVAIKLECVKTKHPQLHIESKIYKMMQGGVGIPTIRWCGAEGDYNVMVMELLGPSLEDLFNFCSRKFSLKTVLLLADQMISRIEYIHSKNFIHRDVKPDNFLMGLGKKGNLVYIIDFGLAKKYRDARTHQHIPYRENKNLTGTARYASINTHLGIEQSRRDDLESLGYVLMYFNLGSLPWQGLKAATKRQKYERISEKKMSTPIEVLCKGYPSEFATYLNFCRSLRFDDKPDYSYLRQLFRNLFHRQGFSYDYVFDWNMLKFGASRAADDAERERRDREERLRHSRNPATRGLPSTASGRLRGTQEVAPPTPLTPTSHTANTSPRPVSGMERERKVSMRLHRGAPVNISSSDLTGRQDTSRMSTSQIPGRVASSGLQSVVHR
# Test: Inhibition of CK1 delta (unknown origin) assessed as residual activity at 0.5 uM
# Details: not given
# How it was run: as §1
row,Compound,Activity
1,C=CC(=O)Nc1cccc(C(=O)Nc2ccc(Nc3cc(-c4c(-c5ccc(F)cc5)nc(SC)n4C)ccn3)cc2)c1,30 to 50%

# Tested on: not listed separately
# Test: Glutathione reactivity at 10 uM after 54 mins in presence of 5 mM GSH by HPLC method
# Details: not given
# How it was run: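 Test compound (10 µM) is incubated with glutathione (5 mM) under conditions like those of the kinase activity assay (max. concentration 10 µM, 54 min, 37°C).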
row,Compound,Drug metabolism
1,C=CC(=O)Nc1cccc(C(=O)Nc2ccc(Nc3cc(-c4c(-c5ccc(F)cc5)nc(SC)n4C)ccn3)cc2)c1,Metabolite detected
